Test results published in ChEMBL document CHEMBL5046302, “Identification and Evaluation of Brominated Carbazoles as a Novel Antibiotic Adjuvant Scaffold in MRSA” (2022).
Activity calls are given as the source filed them. The calls are words filed in the database; no cut-off is given here.

How the values were obtained:
Type in all cases: functional
[1] = test system: Staphylococcus aureus; assay: Potentiation of oxacillin induced antibacterial activity against methicillin-resistant Staphylococcus aureus COL assessed as fold change in oxacillin MIC at 25 uM after 18 hrs by CLSI protocol based broth microdilution assay
[2] = test system: Staphylococcus aureus; assay: Potentiation of methicillin induced antibacterial activity against methicillin-resistant Staphylococcus aureus ATCC 43300 assessed as fold change in methicillin MIC at 25 uM after 18 hrs by CLSI protocol based broth microdilution assay
[3] = test system: Staphylococcus aureus; assay: Potentiation of oxacillin induced antibacterial activity against methicillin-resistant Staphylococcus aureus USA300 harboring stk1 deletion mutant assessed as oxacillin MIC at 25 uM after 18 hrs by CLSI protocol based broth microdilution assay
[4] = test system: Staphylococcus aureus; assay: Potentiation of oxacillin induced antibacterial activity against methicillin-resistant Staphylococcus aureus assessed as fold decrease in blaZ gene expression at 25 uM by RT-qPCR analysis
Outline: (§1)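 Fold dampening is the relative mRNA level of the gene, normalised to 16S rRNA, in oxacillin-treated cells divided by that in cells cotreated with oxacillin plus carbazole. Carbazole was used at 25 or 50 μM, as given in each line.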

[5] = test system: Staphylococcus aureus; assay: Potentiation of oxacillin induced antibacterial activity against methicillin-resistant Staphylococcus aureus USA100 assessed as oxacillin MIC at 25 uM after 18 hrs by CLSI protocol based broth microdilution assay
[6] = test system: Staphylococcus aureus; assay: Potentiation of cefoxitin induced antibacterial activity against methicillin-resistant Staphylococcus aureus ATCC 43300 assessed as cefoxitin MIC at 25 uM after 18 hrs by CLSI protocol based broth microdilution assay
[7] = test system: Staphylococcus aureus; assay: Potentiation of methicillin induced antibacterial activity against methicillin-resistant Staphylococcus aureus ATCC 43300 assessed as methicillin MIC at 25 uM after 18 hrs by CLSI protocol based broth microdilution assay
[8] = test system: Staphylococcus aureus; assay: Upregulation of mecA gene expression in methicillin-resistant Staphylococcus aureus USA100 at 25 uM by RT-PCR method
[9] = test system: Staphylococcus aureus; assay: Potentiation of ampicillin induced antibacterial activity against methicillin-resistant Staphylococcus aureus USA100 assessed as fold change in ampicillin MIC at 25 uM after 18 hrs by CLSI protocol based broth microdilution assay
[10] = test system: Staphylococcus aureus; assay: Potentiation of ampicillin induced antibacterial activity against methicillin-resistant Staphylococcus aureus USA100 assessed as ampicillin MIC at 25 uM after 18 hrs by CLSI protocol based broth microdilution assay
[11] = test system: Staphylococcus aureus; assay: Upregulation of mecA gene expression in methicillin-resistant Staphylococcus aureus ATCC 43300 at 50 uM by RT-PCR method
[12] = test system: Staphylococcus aureus; assay: Potentiation of oxacillin induced antibacterial activity against methicillin-resistant Staphylococcus aureus assessed as fold decrease in blaI gene expression at 50 uM by RT-qPCR analysis; outline: as §1

| Structure (SMILES) | fold change (FC) [1] | fold change (FC) [2] | MIC [3] [µg/mL] | fold change (FC) [4] | MIC [5] [µg/mL] | MIC [6] [µg/mL] | MIC [7] [µg/mL] | Activity [8] | fold change (FC) [9] | MIC [10] [µg/mL] | Activity [11] | fold change (FC) [12] |
| --- | --- | --- | --- | --- | --- | --- | --- | --- | --- | --- | --- | --- |
| Brc1cccc2[nH]c3ccccc3c12 | 1 | 1 | 0.25 | 8.06 | 16 | 16 | 4 | inactive | 4 | 8 | – | – |
| Brc1cccc2c1[nH]c1ccccc12 | – | – | – | – | – | – | – | – | – | – | inactive | 1.36 |
